# Assay results from different studies.
# Read-out: cell growth or viability
Structure (SMILES),cell line,method,tested at,time,endpoint,result
CC1c2ccccc2CCN1c1ccc(CO)c(Cl)c1 (stereo not shown),RBE,ATP luminescence,46 µM,72 h,inhibition,91%
O=C(/C=C/c1cccc(C(=O)NO)c1)NO,HBL1,ATP luminescence,1 µM,5 days,viability,37.7%
CN(C)CCNC(=O)c1ccc(-c2nc3ccc4[nH]ncc4c3c3c2CCCC3)c(F)c1,MV4-11,resazurin,,72 h,GI50,127 nM
OCc1ccc(N(Cc2ccc(F)cc2)Cc2ccc(F)cc2)cc1Cl,RBE,ATP luminescence,46 µM,72 h,inhibition,78%
NC(=O)C1CCCN1C(=O)Nc1ccccc1/N=c1\cc(-c2ccc3c(c2)OCCO3)oc2cc(F)ccc12 (stereo not shown),MDA-MB-468,CCK-8,1 µM,,inhibition,3.25%
C[C@H](Nc1ccc2c(c1)OCCn1cc(N3C(=O)OC[C@H]3C(F)F)nc1-2)C(N)=O,IM95,ATP luminescence,,5 days,EC50,388 nM
Cc1n[nH]c2ccc3nc(-c4ccc(C(=O)N(C)CCN(C)C)cc4)c4c(c3c12)CCC(F)(F)C4,MV4-11,resazurin,,72 h,GI50,814 nM
COc1cnccc1Cn1nc(-c2ccc(CO)o2)c2ccccc21,RBE,ATP luminescence,46 µM,72 h,inhibition,85%
CN(C)CC1(NC(=O)c2ccc(-c3nc4ccc5[nH]ncc5c4c4c3CCCC4)cc2)CC1,MV4-11,resazurin,,72 h,GI50,536 nM
COC(=O)CNC(=O)C(=O)OC,HBL1,ATP luminescence,1 µM,5 days,viability,93.3%
CCN(Cc1c(F)cccc1F)c1ccc(CO)c(Cl)c1,RBE,ATP luminescence,46 µM,72 h,inhibition,57%
Cc1n[nH]c2ccc3nc(-c4ccc(C(=O)N(C)CCN(C)C)nc4)c4c(c3c12)CCCCC4,MV4-11,resazurin,,72 h,GI50,1100 nM
O=C(NO)c1ccc(CC(=O)N(CCO)c2ccccc2)cc1,HBL1,ATP luminescence,0.1 µM,5 days,viability,103%
Nc1nc2ccc(-c3c/c(=N\c4ccccc4NC(=O)C4CCNC4)c4ccccc4o3)cc2o1 (stereo not shown),MDA-MB-468,CCK-8,1 µM,,inhibition,55.6%
O=C(CCCCCCC(=O)Nc1ccccc1)NO,HBL1,ATP luminescence,1 µM,5 days,viability,10.7%
CC(=O)ON=C1C=CC(=C(C#N)c2ccccc2)C=C1,human Fibroblast,MTT,,72 h,IC50,19.6 µg/mL
CC(c1ccccc1)n1nc(-c2ccc(CO)o2)c2ccccc21 (stereo not shown),RBE,ATP luminescence,46 µM,72 h,inhibition,76%
CC(=O)OC[C@H]1O[C@@H](n2cnc(N)nc2=O)[C@H](OC(C)=O)[C@@H]1OC(C)=O,HBL1,ATP luminescence,0.1 µM,5 days,viability,105%
CN(C)CCNC(=O)c1ccc(-c2nc3ccc4[nH]ncc4c3c3c2CCCCC3)cc1,MV4-11,resazurin,,72 h,GI50,25 nM
O=C(Nc1ccc(Cl)cc1)C1CCCN(C(=O)c2cc(C(F)(F)F)cc(C(F)(F)F)c2)C1 (racemic),HBL1,ATP luminescence,0.5 µM,5 days,viability,98.8%
Cc1n[nH]c2ccc3nc(-c4ccc(C(=O)N(C)CCN(C)C)cn4)c4c(c3c12)CCCCC4,MV4-11,resazurin,,72 h,GI50,713 nM
OCc1ccc(-c2nn(Cc3cccc(F)c3)c3ccccc23)o1,RBE,ATP luminescence,46 µM,72 h,inhibition,60%
NCCC(=O)Nc1ccccc1/N=c1\cc(-c2ccc3oc(N)nc3c2)oc2ccccc12,MDA-MB-468,CCK-8,1 µM,,inhibition,59.8%
O=C(Nc1cccc(Br)c1)c1cccc(S(=O)(=O)N2CCCCCC2)c1,HBL1,ATP luminescence,0.1 µM,5 days,viability,134%
NCCC(=O)Nc1ccccc1/N=c1\cc(-c2ccc3c(c2)OCO3)oc2ccccc12,MDA-MB-468,CCK-8,1 µM,,inhibition,19.2%
OCc1ccc(-c2nn(Cc3cncnc3)c3ccccc23)o1,RBE,ATP luminescence,46 µM,72 h,inhibition,71%
NCC(=O)Nc1ccccc1/N=c1\cc(-c2ccc3c(c2)OCO3)oc2c(N)cccc12,MDA-MB-468,CCK-8,1 µM,,inhibition,-4.61%
CCN(CC)CCNC(=O)c1ccc(-c2nc3ccc4[nH]ncc4c3c3c2CCCC3)cc1,MV4-11,resazurin,,72 h,GI50,440 nM
COc1ccc2/c(=N/c3ccccc3NC(=O)[C@@H](N)CO)cc(-c3ccc4c(c3)OCCO4)oc2c1,MDA-MB-468,CCK-8,1 µM,,inhibition,15.1%
O=C(CCCCCCSc1ccc2ccccc2c1)NO,HBL1,ATP luminescence,0.1 µM,5 days,viability,112%
COCCC(=O)Nc1ccccc1/N=c1\cc(-c2ccc3c(c2)OCO3)oc2ccccc12,MDA-MB-468,CCK-8,1 µM,,inhibition,2.51%
CN(C)CCNC(=O)c1ccc(-c2nc3ccc4[nH]ncc4c3c3c2CCCC3)s1,MV4-11,resazurin,,72 h,GI50,157 nM
COCCN(Cc1ccc(F)cc1)c1ccc(CO)c(Cl)c1,RBE,ATP luminescence,46 µM,72 h,inhibition,75%
NCCCC(=O)Nc1ccccc1/N=c1\cc(-c2ccc3c(c2)OCO3)oc2ccccc12,MDA-MB-468,CCK-8,1 µM,,inhibition,8.13%
